≈ marks a conversion by molar mass, not a printed value.
What was measured:
Candida albicans [1] = assay: Antifungal activity against Candida albicans IOA-109 at 37 degC after 18 to 48 hrs; assay type: functional
Aspergillus niger [2] = assay: Antifungal activity against Aspergillus niger at 28 degC after 72 hrs; assay type: functional
Method in brief: (§1)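 Filamentous fungi were kept on SDA at 28 °C. Spores from 7-day cultures were suspended in sterile normal saline to about 10⁵ cfu/ml, and about 0.1 ml was spread on SDA plates. Compounds were serially diluted two-fold in DMSO and impregnated on 8 mm discs, with a solvent control disc on each plate. Plates were held at 28 °C for 72 h or more, and inhibition zone diameter was read in mm.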

Trichoderma viride [3] = assay: Antifungal activity against Trichoderma viride at 28 degC after 72 hrs; assay type: functional; method in brief: as §1
Penicillium sp. [4] = assay: Antifungal activity against Penicillium sp. at 28 degC after 72 hrs; assay type: functional; method in brief: as §1
Candida albicans [5] = assay: Antifungal activity against Candida albicans IOA-109 at 30 ug/disk at 37 degC after 18 to 48 hrs; assay type: functional, organism-based
Method in brief: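 Disc diffusion on SDA. Inoculum was grown overnight in SD broth at 37 °C, centrifuged, and resuspended in sterile NSS to 10⁵ cfu/ml; about 0.1 ml was spread per plate. 8 mm discs carried compound from a DMSO stock, alongside a solvent disc and a nystatin disc. After 18–48 h at 37 °C, inhibition-zone diameter was read in mm.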

Aspergillus niger [6] = assay: Antifungal activity against Aspergillus niger at 30 ug/disk at 28 degC after 72 hrs; assay type: functional, organism-based
Method in brief: (§2)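 Disc diffusion on SDA; cultures were kept at 28 °C. Spores from 7-day cultures were suspended in sterile normal saline ([…] NaCl as printed) and diluted to about 10⁵ cfu/ml; about 0.1 ml was spread per plate. 8 mm discs carried compound from a DMSO stock, alongside a solvent disc and a nystatin disc. After 72 h or more at 28 °C, inhibition-zone diameter was read in mm.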

Trichoderma viride [7] = assay: Antifungal activity against Trichoderma viride at 30 ug/disk at 28 degC after 72 hrs; assay type: functional, organism-based; method in brief: as §2
Penicillium sp. [8] = assay: Antifungal activity against Penicillium sp. at 30 ug/disk at 28 degC after 72 hrs; assay type: functional, organism-based; method in brief: as §2
Helminthosporium [9] = assay: Antifungal activity against Helminthosporium oryzae 2537 ICAR at 28 degC after 72 hrs; assay type: functional; method in brief: as §1
Helminthosporium [10] = assay: Antifungal activity against Helminthosporium oryzae 2537 ICAR at 30 ug/disk at 28 degC after 72 hrs; assay type: functional, organism-based; method in brief: as §2
Salmonella typhimurium = assay: Antibacterial activity against Salmonella Typhimurium MTCC 98 at 37 degC after 24 hrs by filter paper disk method; assay type: functional, Salmonella enterica subsp. enterica serovar Typhimurium; details: for MIC: Salmonella enterica, MTCC 98, 24 h
Method in brief: (§3)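 Compounds were taken from a 1 mg/ml DMSO stock and serially diluted two-fold over a 300 to 18.75 range, then loaded onto sterile 8 mm paper discs. Bacteria were grown overnight in nutrient broth at 37 °C, pelleted, and resuspended in sterile NSS to 10⁵ cfu/ml. About 0.1 ml was spread on NA plates. Plates were incubated 24 h at 37 °C with a solvent control disc, and inhibition zone diameter was read in mm.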

Bacillus subtilis = assay: Antibacterial activity against Bacillus subtilis ATCC 6051 at 37 degC after 24 hrs by filter paper disk method; assay type: functional; details: for MIC: Bacillus subtilis, ATCC 6051, 24 h; method in brief: as §3
Staphylococcus aureus = assay: Antibacterial activity against Staphylococcus aureus MSSA 22 at 37 degC after 24 hrs by filter paper disk method; assay type: functional; details: for MIC: Staphylococcus aureus, MSSA 22, 24 h; method in brief: as §3
Escherichia coli = assay: Antibacterial activity against Escherichia coli K-12 at 37 degC after 24 hrs by filter paper disk method; assay type: functional; details: for MIC: Escherichia coli, K-12, 24 h; method in brief: as §3

Compound | diameter of the inhibition zone (DIZ) (Salmonella typhimurium) [mm] | MIC (Salmonella typhimurium) [µg/mL] | diameter of the inhibition zone (DIZ) (Bacillus subtilis) [mm] | MIC (Bacillus subtilis) [µg/mL] | diameter of the inhibition zone (DIZ) (Staphylococcus aureus) [mm] | MIC (Staphylococcus aureus) [µg/mL] | diameter of the inhibition zone (DIZ) (Escherichia coli) [mm] | MIC (Escherichia coli) [µg/mL] | diameter of the inhibition zone (DIZ) (Candida albicans [1]) [mm] | MIC (Candida albicans [1]; Candida albicans, IOA-109) [µg/mL] | diameter of the inhibition zone (DIZ) (Aspergillus niger [2]) [mm] | MIC (Aspergillus niger [2]; Aspergillus niger, 72 h) [µg/mL] | diameter of the inhibition zone (DIZ) (Trichoderma viride [3]) [mm] | MIC (Trichoderma viride [3]; Trichoderma viride, 72 h) [µg/mL] | diameter of the inhibition zone (DIZ) (Penicillium sp. [4]) [mm] | MIC (Penicillium sp. [4]; Penicillium sp., 72 h) [µg/mL] | diameter of the inhibition zone (DIZ) (Helminthosporium [9]) [mm] | MIC (Helminthosporium [9]; Helminthosporium, 72 h) [µg/mL] | further results
NYSTATIN | – | – | – | – | – | – | – | – | – | – | – | – | – | – | – | – | – | – | MIC (Candida albicans [1]): 6 µg/mL; MIC (Aspergillus niger [2]): 12.5 µg/mL; MIC (Trichoderma viride [3]): 6 µg/mL; MIC (Penicillium sp. [4]): 6 µg/mL; inhibition zone (IZ) (Candida albicans [5]): 20 mm; inhibition zone (IZ) (Aspergillus niger [6]): 18 mm; inhibition zone (IZ) (Trichoderma viride [7]): 15 mm; inhibition zone (IZ) (Penicillium sp. [8]): 20 mm; MIC (Helminthosporium [9]): 12.5 µg/mL; inhibition zone (IZ) (Helminthosporium [10]): 18 mm
CCCCCCCC/C=C/CCCCCCCc1ncc[nH]1 | 11 | 75 (≈ 246 µM) | 19 | 37.5 (≈ 123 µM) | 15 | 150 (≈ 493 µM) | 11 | 150 (≈ 493 µM) | 18 | 75 (≈ 246 µM) | 12 | 150 (≈ 493 µM) | 4 | 75 (≈ 246 µM) | 17 | 150 (≈ 493 µM) | 12 | 150 (≈ 493 µM) | –
CCCCCCCC/C=C/CCCCCCCc1nc2cc(Cl)ccc2[nH]1 | 15 | 37.5 (≈ 96.4 µM) | 18 | 75 (≈ 193 µM) | 20 | 37.5 (≈ 96.4 µM) | 18 | 75 (≈ 193 µM) | 18 | 37.5 (≈ 96.4 µM) | 15 | 37.5 (≈ 96.4 µM) | 9 | 37.5 (≈ 96.4 µM) | 19 | 37.5 (≈ 96.4 µM) | 16 | 75 (≈ 193 µM) | –
CCCCCC[C@@H](O)C/C=C\CCCCCCCc1ncc[nH]1 | 12 | 75 (≈ 234 µM) | 18 | 37.5 (≈ 117 µM) | 15 | 150 (≈ 468 µM) | 12 | 150 (≈ 468 µM) | 18 | 75 (≈ 234 µM) | 13 | 150 (≈ 468 µM) | 6 | 75 (≈ 234 µM) | 18 | 150 (≈ 468 µM) | 13 | 150 (≈ 468 µM) | –
C=CCCCCCCCCc1nc2cc([N+](=O)[O-])ccc2[nH]1 | 12 | 37.5 (≈ 124 µM) | 19 | 37.5 (≈ 124 µM) | 22 | 150 (≈ 498 µM) | 20 | 75 (≈ 249 µM) | 18 | 37.5 (≈ 124 µM) | 15 | 37.5 (≈ 124 µM) | 8 | 37.5 (≈ 124 µM) | 18 | 37.5 (≈ 124 µM) | 10 | 75 (≈ 249 µM) | –
CCCCCC[C@@H](O)C/C=C\CCCCCCCc1nc2cc([N+](=O)[O-])ccc2[nH]1 | 12 | 37.5 (≈ 90.2 µM) | 21 | 37.5 (≈ 90.2 µM) | 19 | 37.5 (≈ 90.2 µM) | 16 | 37.5 (≈ 90.2 µM) | 19 | 37.5 (≈ 90.2 µM) | 16 | 37.5 (≈ 90.2 µM) | 9 | 37.5 (≈ 90.2 µM) | 19 | 37.5 (≈ 90.2 µM) | 15 | 75 (≈ 180 µM) | –
CCCCC/C=C\CC[C@H](O)CCCCCCCc1ncc[nH]1 | 12 | 75 (≈ 234 µM) | 19 | 37.5 (≈ 117 µM) | 15 | 150 (≈ 468 µM) | 12 | 150 (≈ 468 µM) | 18 | 75 (≈ 234 µM) | 14 | 150 (≈ 468 µM) | 6 | 75 (≈ 234 µM) | 19 | 150 (≈ 468 µM) | 12 | 150 (≈ 468 µM) | –
C=CCCCCCCCCc1nc2ccccc2[nH]1 | 16 | 75 (≈ 293 µM) | 22 | 75 (≈ 293 µM) | 20 | 150 (≈ 585 µM) | 18 | 150 (≈ 585 µM) | 19 | 75 (≈ 293 µM) | 14 | 150 (≈ 585 µM) | 7 | 75 (≈ 293 µM) | 18 | 75 (≈ 293 µM) | 13 | 150 (≈ 585 µM) | –
CCCCC/C=C\CC[C@H](O)CCCCCCCc1nc2c([nH]1)CCCC2 | 13 | 75 (≈ 200 µM) | 23 | 75 (≈ 200 µM) | 16 | 75 (≈ 200 µM) | 16 | 150 (≈ 400 µM) | 19 | 75 (≈ 200 µM) | 12 | 37.5 (≈ 100 µM) | 8 | 37.5 (≈ 100 µM) | 17 | 75 (≈ 200 µM) | 11 | 150 (≈ 400 µM) | –

From ChEMBL document CHEMBL1137675, “Convenient one-pot synthesis of novel 2-substituted benzimidazoles, tetrahydrobenzimidazoles and imidazoles and evaluation of their in vitro antibacterial and antifungal activities” (2009)
